Screens (PubChem BioAssay)
An excerpt weighted towards active compounds, which were near 2.1% of everything screened.
MsrA inhibitor: bovine MsrA enzyme inhibitors, primary screen, biochemical, absorbance, HTS. actives 0.75% (n = 360,000). purified bovine MsrA, absorbance read-out. inhibition, % at 15.5 µM. Methionine sulfoxide reductase A (Bos taurus); in the data active = inhibition above about 4.5%
VIM-2 inhibitor: VIM-2 metallo-beta-lactamase inhibitors, primary screen, biochemical, epi-absorbance readout, Pseudomonas aeruginosa enzyme. purified VIM-2, nitrocefin hydrolysis, epi-absorbance fluorescence. inhibition, % at 5.6 µM. actives 0.89% (n = 290,000). AID 1527, 2009;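 active = inhibition above the mean of all tested compounds plus 3 SD, cutoff set per screening run, cut at about 7.5% in these data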;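 also: red hydrolysis product quenches plate fluorescence so inhibitors raise well fluorescence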
PKA-R2B act: activators of PKA-R2B holoenzyme, primary screen, biochemical, fluorescence polarization, Cy5-IP20, human | AID 504700, 2011 | activation, % at 11.4 µM | cAMP-dependent protein kinase catalytic subunit beta (Homo sapiens) + cAMP-dependent … | actives 0.079% (n = 340,000) | PKA-R2B holoenzyme dissociation; R2B truncated from residue 108, S112A mutant; 0% DMSO only, 100% 113 µM cGMP;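 active = activation above a cutoff set at the mean over all compounds plus 3 SD, cut at about 18% in these data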;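 also: higher means more holoenzyme dissociation and a rise in polarization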
Target sequence (P31323 whole entry, looked up, other chains not shown, the tested form may be a part): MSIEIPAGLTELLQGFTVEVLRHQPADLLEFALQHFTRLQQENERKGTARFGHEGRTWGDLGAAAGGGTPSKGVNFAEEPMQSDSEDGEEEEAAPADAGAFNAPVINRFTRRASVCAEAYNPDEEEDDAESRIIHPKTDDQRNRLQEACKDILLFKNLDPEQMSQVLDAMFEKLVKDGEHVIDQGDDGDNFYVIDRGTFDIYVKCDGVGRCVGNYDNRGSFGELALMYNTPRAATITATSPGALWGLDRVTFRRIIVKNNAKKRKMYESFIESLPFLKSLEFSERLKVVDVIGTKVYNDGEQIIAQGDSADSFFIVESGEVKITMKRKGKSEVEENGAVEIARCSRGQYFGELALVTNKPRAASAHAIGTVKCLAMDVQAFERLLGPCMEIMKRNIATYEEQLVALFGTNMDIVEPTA
bovine MsrA act: bovine MsrA enzyme activators, primary screen, biochemical, absorbance, HTS. Methionine sulfoxide reductase A (Bos taurus). activation, % at 10.6 µM. purified bovine MsrA, absorbance read-out. actives 0.3% (n = 360,000); in the data active = activation above about 7.5%
IMP-1 inhibitor: IMP-1 metallo-beta-lactamase inhibitors, primary screen, biochemical, epi-absorbance readout, Pseudomonas aeruginosa enzyme; metallo-beta-lactamase IMP-1 (Pseudomonas aeruginosa); purified IMP-1, nitrocefin hydrolysis, epi-absorbance fluorescence; inhibition, % at 5.6 µM; actives 0.45% (n = 290,000);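 active = inhibition above the mean plus 3 SD of all compounds in the same screening run, cut at about 4.5% in these data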
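Material – recombinant IMP-1 enzyme, purified · Amount – IMP-1 0.2 nM before substrate addition · Medium – HEPES buffer pH 7.1 with ZnSO4 and Brij 35 · Timing – 25 °C, 15 min preincubation, 25 min reaction · Measured by – plate fluorescence quenching by hydrolysis product, ex 480/em 530 nm · Read-out – percent enzyme inhibition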
PKA-R1A act: activators of PKA-R1A holoenzyme, primary screen, biochemical, fluorescence polarization, Cy5-IP20, bovine R1A, mouse PKAc. cAMP-dependent protein kinase type I-alpha regulatory subunit (Bos taurus) + …. PKA-R1A dissociation; scaled: DMSO 0%, 113 µM cGMP 100%. activation, % at 11.4 µM. actives 0.083% (n = 340,000);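 active = percent activation above the mean of all tested compounds plus 3 SD, cut at about 19% in these data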;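 also: higher means more PKAc released from R1A so a rise in polarization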
MsrA act confirm: bovine MsrA activators, retest, confirmation, biochemical, absorbance, HTS | shares compounds with bovine MsrA act | AID 602270, 2012 | activation, % at 10.6 µM | actives 12% (n = 1,000) | purified bovine MsrA, absorbance read-out; in the data active = activation above about 4%;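 also: enzyme coupled to thioredoxin and thioredoxin reductase with NADPH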
Of the large screens only hits and unclear results are named; the others gave an inactive call (follow-up assays come after a bar, where shown).

C(=C\c1ccccc1)/CN1CCN(C(c2cc3ccccc3o2)c2nnnn2C2CCCCC2)CC1 (stereo unspecified)	none (no result: VIM-2 inhibitor, PKA-R2B act, IMP-1 inhibitor, PKA-R1A act)
CC(C)OCCCn1c(=N)c(S(=O)(=O)c2ccccc2)cc2c(=O)n3ccccc3nc21	none
O=C(C1CCN(S(=O)(=O)c2ccccc2F)CC1)N1CCc2ccccc21	bovine MsrA act 8.8 (no result: VIM-2 inhibitor, IMP-1 inhibitor) | MsrA act confirm inactive
COc1ccccc1C(=O)C1CCCN(C(=O)c2ccc(Cl)cc2)C1 (stereo unspecified)	none (no result: VIM-2 inhibitor, IMP-1 inhibitor)
Nc1ccc2c(c1)C(=O)C(=O)c1ccccc1-2	bovine MsrA act 40 | MsrA act confirm 29
CC(C)(C)NC(=S)NNC(=O)[C@H]1C[C@@H]1c1ccccc1	bovine MsrA act 8.5 | MsrA act confirm inactive
Cn1c(N)c(C(=O)COC(=O)/C=C/c2cccc(Cl)c2)c(=O)n(C)c1=O	none (no result: VIM-2 inhibitor, IMP-1 inhibitor)
O=[N+]([O-])c1ccc(N/N=C/c2cn(Cc3ccc(F)cc3)c3ccccc23)nc1	bovine MsrA act 17 | MsrA act confirm inactive
O=C(CCNS(=O)(=O)c1ccccc1C(F)(F)F)NCCCN1CCOCC1	none (no result: VIM-2 inhibitor, IMP-1 inhibitor)
CCCC(=O)Nc1nc2ccc(OCC)cc2s1	none
N#CC(c1nc2ccccc2nc1N1CCCC1)S(=O)(=O)c1cccs1 (stereo unspecified)	bovine MsrA act 10.0 | MsrA act confirm inactive
O=C(COC(=O)c1ccc([N+](=O)[O-])s1)c1ccc[nH]1	bovine MsrA act 26.7 (no result: VIM-2 inhibitor, IMP-1 inhibitor) | MsrA act confirm 9.5
S=C(NCc1ccccc1)N1CCc2ccccc2C1	bovine MsrA act 9.5 | MsrA act confirm inactive
CN(C)C(=O)c1cccc(-c2cc(NC=O)c3ncc(-c4ccc(F)c(Cl)c4)n3c2)c1	bovine MsrA act 9.3 (no result: VIM-2 inhibitor, PKA-R2B act, IMP-1 inhibitor, PKA-R1A act) | MsrA act confirm inactive
CCOc1ccc(NC(C(=O)Nc2cccc(C(C)=O)c2)c2ccccc2)cc1 (stereo unspecified)	bovine MsrA act 9.5 | MsrA act confirm 10
CCCc1nnc(NC(=O)c2ccncc2)s1	none
CN(C)CCCNC(=O)c1ccccn1	none
O=C1c2ccccc2C(=O)c2[nH]cnc21	bovine MsrA act 12.5 | MsrA act confirm 6.7
COc1ccccc1C(=O)Nc1ccccn1	bovine MsrA act 12 | MsrA act confirm inactive
O=C(NCc1ccc(Cl)nc1)c1csc(COCCO)n1	none (no result: VIM-2 inhibitor, PKA-R2B act, IMP-1 inhibitor, PKA-R1A act)
O=C(NCc1ccco1)C(=O)NN=Cc1ccccc1O	none (no result: VIM-2 inhibitor, PKA-R2B act, bovine MsrA act, IMP-1 inhibitor, PKA-R1A act)
Cn1c(=NC(=O)c2ccc(S(=O)(=O)N3CCCc4ccccc43)cc2)sc2cc(S(C)(=O)=O)ccc21	none
Cc1cc(C)nc(NS(=O)(=O)c2ccc(NC(=O)c3nn(-c4ccccc4)ccc3=O)cc2)n1	bovine MsrA act 14 | MsrA act confirm inactive
CCNC(=O)NC(=O)CSc1ccc(S(=O)(=O)N(C)C2CCCCC2)cn1	none (no result: VIM-2 inhibitor, IMP-1 inhibitor)
CN(C)CCNC(=O)c1cccc(-c2cnc3c(NC=O)cc(-c4cc(F)c(F)c(F)c4)cn23)c1	bovine MsrA act 8.0 (no result: VIM-2 inhibitor, PKA-R2B act, IMP-1 inhibitor, PKA-R1A act) | MsrA act confirm inactive
COc1cccc(OCC(O)CNC(=O)c2oc3ccc(C)cc3c2C)c1 (stereo unspecified)	bovine MsrA act 9.5 | MsrA act confirm inactive
CCOC(=O)Nc1ccc2c(c1)N(C(=O)CN(CC)CC)c1ccccc1C=C2	bovine MsrA act 7.9 | MsrA act confirm inactive
CC1=C(C(=O)Nc2cc(C)ccc2C)C(c2cccs2)NC(=S)N1 (stereo unspecified)	bovine MsrA act 8.2 | MsrA act confirm inactive
